Converted amounts (≈) assume the structure as drawn.
How the values were obtained:
[1] = target: T1, Cytochrome P450 11B2, mitochondrial (Homo sapiens, UniProt P19099); assay: Inhibition of human CYP11B2 expressed in human renal leiomyoblastoma cells harboring FDXR/FDX using 1-deoxycorticosterone as substrate by HTRF assay; format: cell-based
T1 sequence (P19099 whole entry): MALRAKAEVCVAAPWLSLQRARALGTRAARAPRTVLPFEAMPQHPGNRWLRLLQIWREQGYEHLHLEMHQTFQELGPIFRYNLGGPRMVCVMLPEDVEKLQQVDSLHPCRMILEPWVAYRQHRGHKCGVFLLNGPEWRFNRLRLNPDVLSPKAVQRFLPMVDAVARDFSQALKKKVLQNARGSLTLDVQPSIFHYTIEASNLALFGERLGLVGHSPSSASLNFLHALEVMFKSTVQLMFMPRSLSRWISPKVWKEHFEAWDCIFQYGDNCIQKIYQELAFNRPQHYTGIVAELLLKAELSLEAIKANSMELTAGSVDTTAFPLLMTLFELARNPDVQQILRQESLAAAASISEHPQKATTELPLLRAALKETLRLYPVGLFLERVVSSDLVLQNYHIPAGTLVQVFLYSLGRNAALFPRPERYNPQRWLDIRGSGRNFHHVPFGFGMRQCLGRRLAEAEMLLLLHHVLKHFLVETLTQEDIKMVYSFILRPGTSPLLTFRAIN
Outline: (§1)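 Cells with endogenous FDXR/FDX and no detectable CYP11B activity, stably transfected (CMV promoter, neomycin selection, G-418 400 µg/mL) with CYP11B1 or CYP11B2 of the named species. Assayed in DMEM/F12 with 2.5% charcoal-treated FCS. Substrate 1 µM 11-deoxycorticosterone (B2) or 11-deoxycortisol (B1), 16 hr. Aldosterone or cortisol in supernatant measured by HTRF. IC50 from 4-parameter MMF fit; selectivity factor is the B1/B2 IC50 ratio.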

[2] = target: T2, Cytochrome P450 11B1, mitochondrial (Homo sapiens, UniProt P15538); assay: Inhibition of human CYP11B1 expressed in human renal leiomyoblastoma cells harboring FDXR/FDX using 1-deoxycortisol as substrate by HTRF assay; format: ADME, cell-based; outline: as §1
T2 sequence (P15538 whole entry): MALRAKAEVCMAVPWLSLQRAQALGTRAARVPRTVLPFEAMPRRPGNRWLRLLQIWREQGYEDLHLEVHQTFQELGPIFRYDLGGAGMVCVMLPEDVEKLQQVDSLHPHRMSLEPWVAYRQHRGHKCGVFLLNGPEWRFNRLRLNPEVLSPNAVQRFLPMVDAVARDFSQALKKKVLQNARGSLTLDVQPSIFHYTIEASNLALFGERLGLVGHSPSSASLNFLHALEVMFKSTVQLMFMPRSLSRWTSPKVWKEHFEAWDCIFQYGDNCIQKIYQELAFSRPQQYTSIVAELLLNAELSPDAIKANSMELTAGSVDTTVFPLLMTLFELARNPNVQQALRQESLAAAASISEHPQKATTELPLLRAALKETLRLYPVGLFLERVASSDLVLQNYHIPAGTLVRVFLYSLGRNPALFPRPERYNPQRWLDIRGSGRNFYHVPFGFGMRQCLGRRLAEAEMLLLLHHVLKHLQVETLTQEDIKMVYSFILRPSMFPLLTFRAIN

[3] = Selectivity ratio of IC50 for human CYP11B1 expressed in human renal leiomyoblastoma cells harboring FDXR/FDX to IC50 for human CYP11B2 expressed in human renal leiomyoblastoma cells harboring FDXR/FDX; format: cell-based; outline: as §1
[4] = Intrinsic clearance in human liver microsomes preincubated for 10 mins followed by NADPH regenerating system addition and measured up to 30 mins by LC/MS-MS analysis; format: ADME, Microsome; conditions: read-out: CLH
Outline: (§2)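 Liver microsomes at 0.5 mg protein/mL in 100 mM potassium phosphate, pH 7.4. Compound preincubated 10 min at 37 °C. Intrinsic clearance scaled using the well-stirred liver model.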

[5] = Intrinsic clearance in mouse liver microsomes preincubated for 10 mins followed by NADPH regenerating system addition and measured up to 30 mins by LC/MS-MS analysis; format: ADME, Microsome; outline: as §2
[6] = target: Cytochrome P450 3A4 (Homo sapiens, UniProt P08684); assay: Inhibition of CYP3A4 (unknown origin); format: ADME
[7] = target: Cytochrome P450 2D6 (Homo sapiens, UniProt P10635); assay: Inhibition of CYP2D6 (unknown origin); format: ADME
[8] = target: Cytochrome P450 2C9 (Homo sapiens, UniProt P11712); assay: Inhibition of CYP2C9 (unknown origin); format: ADME
[9] = Permeability of the compound measured at 18 hrs by PAMPA; format: ADME; conditions: read-out: permeability
Outline: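 PAMPA sandwich format. Donor: compound diluted to 150 μM (DMSO <2%) in 0.05 M MOPSO pH 6.5 with 0.5% glycocholic acid. Acceptor: 0.05 M MOPSO pH 6.5. Membrane of 10% egg lecithin with 0.5% cholesterol in dodecane. Donor measured at start; acceptor and donor measured at ~18 hr.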

[10] = Solubility of the compound in phosphate buffer at pH 6.5 shaken for 2 hrs followed by overnight incubation; format: physicochemical
Outline: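 Lyophilisation solubility assay run in duplicate from 10 mM DMSO stock. DMSO evaporated and residue redissolved in 0.05 M phosphate, pH 6.5. Stirred 1 hr, shaken 2 hr, left overnight, then filtered. Filtrate and a 1/10 dilution analysed by HPLC-UV against a four-point calibration.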

[11] = Inhibition of cynomolgus monkey CYP11B2 expressed in human G401 cells using 1-deoxycorticosterone as substrate by HTRF assay; format: cell-based, Macaca fascicularis; conditions: g-401; outline: as §1
[12] = Selectivity ratio of IC50 for cynomolgus monkey CYP11B1 expressed in human G401 cells to IC50 for cynomolgus monkey CYP11B2 expressed in human G401 cells; format: cell-based; outline: as §1
[13] = Plasma clearance in Wister-Han rat at 1 mg/kg, iv administered as single dose by LC/MS-MS analysis; format: ADME, organism-based; conditions: Wistar-Han
Outline: (§3)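 Male Wistar-Han rats, single dose. IV 1 mg/kg, compound at 0.5 mg/mL in NMP:saline 30/70 (v/v). Oral 3 mg/kg, 0.25 mg/mL in 2% Klucel with 0.1% Polysorbate 80. Three rats per time point. Heparinized blood taken at eight (iv) or seven (po) time points, plasma stored at -20 °C. Plasma levels by LC/MS-MS. Non-compartmental analysis.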

[14] = AUC (0 to infinity) in Wister-Han rat at 3 mg/kg, po administered as single dose by LC/MS-MS analysis; format: ADME, organism-based; set-up: dose 3 mg/kg, route oral, time infinity; conditions: Wistar-Han, in vivo; outline: as §3
[15] = Oral bioavailability in Wister-Han rat at 3 mg/kg administered as single dose by LC/MS-MS analysis; format: ADME, organism-based; conditions: Wistar-Han, in vivo; outline: as §3
[16] = Intrinsic clearance in rat liver microsomes preincubated for 10 mins followed by NADPH regenerating system addition and measured up to 30 mins by LC/MS-MS analysis; format: ADME, Microsome; outline: as §2
[17] = Protein binding in rat plasma assessed as unbound fraction at 1 uM by micro-equilibrium dialysis based LC-MS/MS analysis; format: ADME, cell-free
Outline: (§4)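 Equilibrium dialysis of pooled rat or cynomolgus plasma against Soerensen buffer pH 7.4, 12–14 kDa cut-off membrane. Compounds tested in cassettes of 2–5 at 1 μM initial total concentration, with diazepam as control. Dialysis 5 hr at 37 °C under 5% CO₂. Unbound percentage by LC/MS-MS.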

[18] = Protein binding in cynomolgus monkey plasma assessed as unbound fraction at 1 uM by micro-equilibrium dialysis based LC-MS/MS analysis; format: ADME, cell-free, Macaca fascicularis; outline: as §4
[19] = Intrinsic clearance in rat hepatocytes; format: ADME, cell-based, Hepatocyte; conditions: read-out: CLH
[20] = Intrinsic clearance in cynomolgus monkey hepatocytes; format: ADME, cell-based, Macaca fascicularis, Hepatocyte; conditions: read-out: CLH
[21] = Plasma clearance in iv dosed cynomolgus monkey; format: ADME, organism-based, Macaca fascicularis
[22] = Dose normalized AUC in cynomolgus monkey; format: ADME, Macaca fascicularis; conditions: in vivo
[23] = Dose normalized AUC in Wister-Han rat at 1 mg/kg, iv or 3 mg/kg, po administered as single dose by LC/MS-MS analysis; format: ADME, organism-based; conditions: in vivo; outline: as §3
[24] = Oral bioavailability in cynomolgus monkey; format: ADME, organism-based, Macaca fascicularis; conditions: in vivo
[25] = Octanol-water distribution coefficient, log D of the compound by carrier-mediated distribution system; format: physicochemical

Sequence of Cytochrome P450 2C9 (P11712 whole entry): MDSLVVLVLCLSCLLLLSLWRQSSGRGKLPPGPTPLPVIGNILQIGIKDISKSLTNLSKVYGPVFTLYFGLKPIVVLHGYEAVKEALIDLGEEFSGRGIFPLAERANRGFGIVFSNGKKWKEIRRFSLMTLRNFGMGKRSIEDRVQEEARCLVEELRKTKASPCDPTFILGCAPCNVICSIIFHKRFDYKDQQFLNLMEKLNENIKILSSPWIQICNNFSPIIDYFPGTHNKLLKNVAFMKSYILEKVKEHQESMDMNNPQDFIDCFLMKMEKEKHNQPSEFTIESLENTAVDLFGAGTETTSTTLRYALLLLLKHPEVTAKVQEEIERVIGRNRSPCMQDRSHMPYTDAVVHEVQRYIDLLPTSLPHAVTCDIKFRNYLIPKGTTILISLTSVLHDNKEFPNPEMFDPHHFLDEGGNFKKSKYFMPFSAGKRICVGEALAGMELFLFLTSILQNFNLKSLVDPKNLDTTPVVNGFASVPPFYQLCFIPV
Sequence of Cytochrome P450 3A4 (P08684 whole entry): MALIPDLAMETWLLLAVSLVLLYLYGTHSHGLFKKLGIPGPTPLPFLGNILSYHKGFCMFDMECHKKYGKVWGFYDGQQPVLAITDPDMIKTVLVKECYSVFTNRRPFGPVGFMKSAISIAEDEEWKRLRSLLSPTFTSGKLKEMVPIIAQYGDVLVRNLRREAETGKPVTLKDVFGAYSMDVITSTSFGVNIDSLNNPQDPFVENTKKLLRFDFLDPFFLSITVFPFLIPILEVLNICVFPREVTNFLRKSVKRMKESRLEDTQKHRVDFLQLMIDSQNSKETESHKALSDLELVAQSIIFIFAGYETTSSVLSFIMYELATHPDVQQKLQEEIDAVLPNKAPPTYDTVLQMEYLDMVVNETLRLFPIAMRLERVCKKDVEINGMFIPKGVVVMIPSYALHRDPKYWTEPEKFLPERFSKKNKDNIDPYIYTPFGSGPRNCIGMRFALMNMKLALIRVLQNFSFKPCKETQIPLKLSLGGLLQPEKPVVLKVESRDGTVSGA
Sequence of Cytochrome P450 2D6 (P10635 whole entry): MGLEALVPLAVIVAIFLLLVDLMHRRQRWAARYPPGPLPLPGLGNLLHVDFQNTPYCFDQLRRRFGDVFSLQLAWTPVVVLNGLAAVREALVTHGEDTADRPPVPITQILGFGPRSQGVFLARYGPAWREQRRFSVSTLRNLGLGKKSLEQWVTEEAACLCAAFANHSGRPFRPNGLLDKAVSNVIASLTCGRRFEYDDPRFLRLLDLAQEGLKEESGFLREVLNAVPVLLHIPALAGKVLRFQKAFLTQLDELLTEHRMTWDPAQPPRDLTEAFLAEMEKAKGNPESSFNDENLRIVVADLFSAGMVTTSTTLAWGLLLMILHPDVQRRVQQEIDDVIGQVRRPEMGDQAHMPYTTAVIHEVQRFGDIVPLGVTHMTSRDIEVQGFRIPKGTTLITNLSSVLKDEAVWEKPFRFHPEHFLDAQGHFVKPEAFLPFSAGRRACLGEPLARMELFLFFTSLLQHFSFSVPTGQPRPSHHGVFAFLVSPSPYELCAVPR

| SMILES | IC50 [1] | IC50 [2] | predicted hepatic clearance [4] | predicted hepatic clearance (CLH) [5] | Papp at 18 h [9] | solubility at 2 h [10] | IC50 [11] | clearance [13] | AUC(0-inf) [14] | bioavailability [15] | predicted hepatic clearance (CLH) [16] | Ratio IC50 [3] | Ratio IC50 [12] | further results |
| --- | --- | --- | --- | --- | --- | --- | --- | --- | --- | --- | --- | --- | --- | --- |
| Cn1cc(C(=O)N2CC3(C2)CN(c2cncc(N4C(=O)c5ccc(Cl)cc5C4(C)C)c2)C3)cn1 | 2 nM |  |  |  | 3.63 ×10⁻⁶ cm/s | 44 µg/mL (≈ 92.2 µM) |  | 6.4 mL/min/kg | 5660 ng·h/mL | 69% | 6.4 mL/min/kg | 5680 |  | fraction unbound at 1 µM [17]: 0.066; fraction unbound at 1 µM [18]: 0.036; CLint scaled [19]: < 4.4 mL/min/kg; CLint scaled [20]: < 3 mL/min/kg; clearance [21]: 2.1 mL/min/kg; AUC/dose [22]: 3111 kg·ng·h/mL/mg; AUC/dose [23]: 1889 kg·ng·h/mL/mg; bioavailability [24]: 37% |
| Cn1cc(C(=O)N2CC(Oc3cncc(N4C(=O)c5ccc(Cl)cc5C4(C)C)c3)C2)cn1 | 0.5 nM |  |  |  | 3.45 ×10⁻⁶ cm/s | 310 µg/mL (≈ 686 µM) |  | 3.8 mL/min/kg | 7880 ng·h/mL | 60% | 6.4 mL/min/kg | 4160 |  |  |
| O=C1c2ccc(Cl)cc2CCN1c1cccnc1 | 61 nM | 5000 nM | < 3.5 mL/min/kg | < 20.2 mL/min/kg |  |  |  |  |  |  |  | 82 |  | logD [25]: 2.25 |
| CC1(C)c2cc(Cl)ccc2C(=O)N1c1cncc(N2CCN(S(C)(=O)=O)CC2)c1 | 2 nM |  |  |  | 6.03 ×10⁻⁶ cm/s | 91 µg/mL (≈ 209 µM) | 0.2 nM | 16.6 mL/min/kg | 1640 ng·h/mL | 54% | 16.8 mL/min/kg | 146 | 170 |  |

Second part, led by results:

| IC50 [1] | IC50 [2] | predicted hepatic clearance [4] | predicted hepatic clearance (CLH) [5] | Papp at 18 h [9] | solubility at 2 h [10] | IC50 [11] | clearance [13] | AUC(0-inf) [14] | bioavailability [15] | predicted hepatic clearance (CLH) [16] | SMILES | Ratio IC50 [3] | Ratio IC50 [12] | further results |
| --- | --- | --- | --- | --- | --- | --- | --- | --- | --- | --- | --- | --- | --- | --- |
| 164 nM | 2590 nM | 6.6 mL/min/kg | 45 mL/min/kg |  |  |  |  |  |  |  | CC1CN(c2cccnc2)C(=O)c2ccc(Cl)cc21 (stereo not drawn) | 16 |  | IC50 [6]: > 50000 nM; IC50 [7]: > 50000 nM; IC50 [8]: > 50000 nM |
| 5 nM |  |  |  | 3.32 ×10⁻⁶ cm/s | 20 µg/mL (≈ 41.4 µM) | 0.5 nM | 3.1 mL/min/kg | 10800 ng·h/mL | 58% |  | CC1(C)c2cc(Cl)ccc2C(=O)N1c1cncc(OC2CN(C(=O)c3ncccc3Cl)C2)c1 | 174 | 1120 |  |
| 16 nM |  |  |  |  |  | 1 nM |  |  |  | 0.87 mL/min/kg | CCS(=O)(=O)N1CC2(CN(c3cncc(N4C(=O)c5ccc(Cl)cc5C4(C)C)c3)C2)C1 | 855 | 19700 |  |
| 76 nM | 5150 nM | < 3.5 mL/min/kg |  |  |  |  |  |  |  | < 20.2 mL/min/kg | CS(=O)(=O)N[C@@H]1CCCc2c1cncc2N1CCc2cc(Cl)ccc2C1=O | 68 |  |  |
| 179 nM | 10700 nM | 12.8 mL/min/kg | 76.5 mL/min/kg |  |  |  |  |  |  |  | O=C1c2ccc(Cl)cc2CN1c1cccnc1 | 60 |  | logD [25]: 2.52 |

Source: ChEMBL document CHEMBL4616681, “Discovery of 3-Pyridyl Isoindolin-1-one Derivatives as Potent, Selective, and Orally Active Aldosterone Synthase (CYP11B2) Inhibitors” (J Med Chem, 2020)
